Assay results taken from the array DNA melting data of Ke et al. (doi:10.1101/2024.01.08.574731).

Experiments:
[1] = folding enthalpy; higher = less favourable; fluorescence melt of hairpins on a sequencing array, two-state fit; settings: sodium 0.088 M
How it was run: (§1)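 Bootstrapped two-state fits yielded melting temperature and folding enthalpy for library hairpins. Cy3 fluorescence, with annealed Cy3 and quencher oligos, was imaged on a sequenced MiSeq flow cell in 50 mM Na-HEPES pH 8.0, 25 mM NaCl in 2.5 °C steps up to 60 °C, and normalised to pre-quench Cy3 and to control constructs. Four replicates were combined by inverse variance, and fitted temperatures were raised by 9.35 °C to match UV melts.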

[2] = melting temperature; fluorescence melt of hairpins on a sequencing array, two-state fit, raised by 9.35 °C to match UV melts; settings: sodium 0.088 M
How it was run: as §1

## CGCAGACGGAAACGTGCG (((..(((....))))))
[1]
  folding enthalpy: -22.6 kcal/mol
[2]
  Tm: 49.3 °C

## GAAAATGGAAACGTTTTC (((((.(....).)))))
[1]
  folding enthalpy: -32.3 kcal/mol
[2]
  Tm: 37.8 °C

## GGCGGACGAAAGTCGCC (((.(((....))))))
[1]
  folding enthalpy: -28.2 kcal/mol
[2]
  Tm: 68.5 °C

## GGCGACACGAAAGTGGCC (((..(((....))))))
[1]
  folding enthalpy: -15.1 kcal/mol
[2]
  Tm: 53.1 °C

## GCTACTGAAAAGTAGC ((((((....))))))
[1]
  folding enthalpy: -35.1 kcal/mol
[2]
  Tm: 56.7 °C

## GTCTCTGGAAACAGAGGC (.(((((....))))).)
[1]
  folding enthalpy: -26.2 kcal/mol
[2]
  Tm: 49.5 °C

## GGTAGCGGAAACGCTATC (.(((((....))))).)
[1]
  folding enthalpy: -29.2 kcal/mol
[2]
  Tm: 51.8 °C

## GATCACATAAGTGATC ((((((....))))))
[1]
  folding enthalpy: -39.3 kcal/mol
[2]
  Tm: 58.9 °C

## GTGTGAGGAAACTCATGC (..((((....))))..)
[1]
  folding enthalpy: -23.5 kcal/mol
[2]
  Tm: 36.8 °C

## GCCCGGCGAAAGCCTCGC ((..(((....)))..))
[1]
  folding enthalpy: -6.9 kcal/mol
[2]
  Tm: 27.3 °C

## GATCACGGAAACGTGGTC ((.((((....)))).))
[1]
  folding enthalpy: -38.7 kcal/mol
[2]
  Tm: 53.8 °C

## GATCACAAGCGTGATC ((((((....))))))
[1]
  folding enthalpy: -37.6 kcal/mol
[2]
  Tm: 56.6 °C

## GGCAGCGAAAGCTGAGCC ((((((....)))..)))
[1]
  folding enthalpy: -14.1 kcal/mol
[2]
  Tm: 51.9 °C

## GAACCAGGAAACTGGTTC (((((((....)))))))
[1]
  folding enthalpy: -45.1 kcal/mol
[2]
  Tm: 62 °C

## GGACTGGAAACAGTCC ((((((....))))))
[1]
  folding enthalpy: -30.2 kcal/mol
[2]
  Tm: 59.8 °C

## GTCCTGGGAAACTAGGGC (.(((.(....).))).)
[1]
  folding enthalpy: -28.8 kcal/mol
[2]
  Tm: 40 °C

## GCATCGCGAAAGCAACGC ((.(.((....)).).))
[1]
  folding enthalpy: -13.5 kcal/mol
[2]
  Tm: 40.6 °C

## GGCTGGGGAAACTCAGCC (((((.(....).)))))
[1]
  folding enthalpy: -38.7 kcal/mol
[2]
  Tm: 57 °C

## GAGCTGCCGAAAGGCCTC (((..(((....))))))
[1]
  folding enthalpy: -11.3 kcal/mol
[2]
  Tm: 32.7 °C

## CGTGCGGAAACGCAACG ((((((....))).)))
[1]
  folding enthalpy: -27.5 kcal/mol
[2]
  Tm: 53.9 °C

## GCACCAGGAAACTGGCGC ((.((((....)))).))
[1]
  folding enthalpy: -41.4 kcal/mol
[2]
  Tm: 55.6 °C

## GTCGCTCCGAAAGGAGAC (((..(((....))))))
[1]
  folding enthalpy: -10.5 kcal/mol
[2]
  Tm: 34.9 °C

## GTACCCGAAAGGGTTAC ((((((....))).)))
[1]
  folding enthalpy: -13.4 kcal/mol
[2]
  Tm: 46.4 °C

## TCTCGGAAACGAGA (((((....)))))
[1]
  folding enthalpy: -19.6 kcal/mol
[2]
  Tm: 47.9 °C

## GCGAAGGGAAACCTTTGC ((.((((....)))).))
[1]
  folding enthalpy: -34.6 kcal/mol
[2]
  Tm: 49.8 °C

## GATCGTACTAACGATC ((((((....))))))
[1]
  folding enthalpy: -39.1 kcal/mol
[2]
  Tm: 54.8 °C

## GATCCTAATCAGGATC ((((((....))))))
[1]
  folding enthalpy: -38.6 kcal/mol
[2]
  Tm: 50.5 °C

## GATCCTGGGAAGGATC ((((((....))))))
[1]
  folding enthalpy: -42.3 kcal/mol
[2]
  Tm: 59.7 °C

## GATCGAGAGTTCGATC ((((((....))))))
[1]
  folding enthalpy: -36.7 kcal/mol
[2]
  Tm: 50.5 °C

## GGACTGGGAAACCGGTCC ((((.((....)).))))
[1]
  folding enthalpy: -39.9 kcal/mol
[2]
  Tm: 58.6 °C

## GCCCCGGGAAACCGGAGC ((.((((....)))).))
[1]
  folding enthalpy: -22.7 kcal/mol
[2]
  Tm: 56.1 °C

## GGGATCGAAAGATGGCCC ((((((....)))..)))
[1]
  folding enthalpy: -13.8 kcal/mol
[2]
  Tm: 33.5 °C

## GATCGTGAGACGATC ((((((...))))))
[1]
  folding enthalpy: -33.8 kcal/mol
[2]
  Tm: 54 °C

## GTGCCTGGAAACAGGTGC (..((((....))))..)
[1]
  folding enthalpy: -23.2 kcal/mol
[2]
  Tm: 48.9 °C

## GCAGGGGGAAACCCCCAC (..((((....))))..)
[1]
  folding enthalpy: -9.57 kcal/mol
[2]
  Tm: 33.1 °C

## GTTCGCGAAAGCGGTAAC ((((((....)))..)))
[1]
  folding enthalpy: -11 kcal/mol
[2]
  Tm: 30.7 °C

## CGGTTCGGAAACGAGCCG (((.(((....))).)))
[1]
  folding enthalpy: -50.5 kcal/mol
[2]
  Tm: 58.6 °C

## GATCACAATGGTGATC ((((((....))))))
[1]
  folding enthalpy: -35.1 kcal/mol
[2]
  Tm: 55.3 °C
